# Results pooled from the literature.
# Compare with care: the assays were run in different laboratories.
# rep papain-like protease: Replicase polyprotein 1ab, papain-like protease (rep, Severe acute respiratory syndrome coronavirus 2, UniProt P0DTD1)
# rep helicase: Replicase polyprotein 1ab, helicase (rep, Severe acute respiratory syndrome coronavirus 2, UniProt P0DTD1)
# ADRA1A: Alpha-1A adrenergic receptor (ADRA1A, Homo sapiens, UniProt P35348)
# MAOA: Amine oxidase [flavin-containing] A (MAOA, Homo sapiens, UniProt P21397)
Structure (SMILES),target,test,quantity,value
CCC(C(=O)Nc1cc(NC2CCOC2)ccc1C)n1cc(Cl)cc2nc(SCc3ccc(F)cc3)nc1-2 (stereo not shown),rep papain-like protease,"enzyme activity, inhibitor",IC50,0.169 µM
Brc1ccc2c(c1)C(c1ccccn1)=NCc1c(-c3cnco3)ncn1-2,"Translocator protein (Tspo, Rattus norvegicus, UniProt P16257)","ligand displacement, radioligand",Ki,0.331 µM
CSCCNc1nc(SCCC(F)(F)F)nc2c1ncn2[C@@H]1O[C@H](COP(=O)(O)OP(=O)(O)C(Cl)(Cl)P(=O)(O)O)[C@@H](O)[C@H]1O,rep helicase,"enzyme activity, inhibitor",IC50,> 100 µM
CCC(C(=O)Nc1cc(NC2COC2)ccc1C)n1cc(F)cc2nc(SCc3ccc(F)cc3)nc1-2 (stereo not shown),rep papain-like protease,"enzyme activity, inhibitor",IC50,0.436 µM
COc1ccc2cc1Oc1ccc(cc1)C[C@H]1c3c(cc4c(c3Oc3cc5c(cc3OC)CCN(C)[C@@H]5C2)OCO4)CCN1C,rep helicase,"enzyme activity, inhibitor",IC50,4.5 µM
CCCNC(=O)[C@H]1O[C@@H]1C(=O)N[C@H](C(=O)N1CCC[C@H]1C(=O)O)[C@@H](C)CC,rep papain-like protease,"enzyme activity, inhibitor, FRET",IC50,170 µM
CNC(=O)c1ccc(-c2cnn3ccc(C(=O)N(C)c4ccc(Cl)c(C(=O)OC)c4)cc23)cc1,ADRA1A,cell-free assay,IC50,> 30 µM
C#CCN(C)CCCCCCCCOc1cccc(CN(C)c2c3c(nc4ccc(F)cc24)CCCC3)c1,MAOA,"enzyme activity, inhibitor, fluorescence",IC50,61.3 µM
COC(=O)c1cc(N(C)C(=O)c2ccn3ncc(-c4ccc(C(=O)O)cc4)c3c2)ccc1Cl,ADRA1A,cell-free assay,IC50,> 30 µM
C#CCN(C)CCOc1cccc(CN(C)c2c3c(nc4ccccc24)CCCC3)c1,MAOA,"enzyme activity, inhibitor, fluorescence",IC50,10.3 µM
Cc1cc(Nc2ncc(Cl)c(Nc3ccccc3S(=O)(=O)C(C)C)n2)c(OC(C)C)cc1C1CCNCC1,rep papain-like protease,"enzyme activity, inhibitor, FRET",IC50,19.5 µM
CCCC(C(=O)Nc1cc(NC2CNC2)ccc1C)n1cccc2nc(SCc3ccc(F)cc3)nc1-2 (stereo not shown),rep papain-like protease,"enzyme activity, inhibitor",IC50,1.48 µM
C#CCN(C)CCCCCCOc1cccc(CN(C)c2c3c(nc4ccc(C)cc24)CCCC3)c1,MAOA,"enzyme activity, inhibitor, fluorescence",IC50,4.87 µM
